Data from ChEMBL document CHEMBL1122917, “Vinblastin-23-oyl amino acid derivatives: chemistry, physicochemical data, toxicity, and antitumor activities against P388 and L1210 leukemias” (J Med Chem, 1985).

How the values were obtained:
Mus musculus [1] = assay: Percent increase in life span at dose 10 mg/kg/day in 10 mice implanted with P388 leukemia cell line; type: functional
How it was run: (§1)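 Female DBA2 mice inoculated iv on day 0 with 10^4 P388 cells; single iv treatment on day 1 with drug as sulfate salt in physiological saline. Survival followed; %ILS from all deaths and survivors as (T/C × 100) − 100, maximal MST 30 days; survivors counted on days 30 and 60. Most experiments confirmed three times.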

[2] = Acute iv toxicity against Swiss strain of 40 mice after 4 doses of injection; type: organism-based; conditions: mouse, in vivo
How it was run: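 Acute toxicity in Swiss, CD1 or NMRI mice. Drugs given iv as sulfate salts. LD50 taken at day 14 from several dose levels, with 40–[…] mice per drug and strain.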

Mus musculus [3] = assay: Percent increase in life span of DBA2 mice after inoculation with L1210 leukemia intravenously at a dose of 8 mg/kg per day; type: functional; conditions: route intravenous
How it was run: (§2)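 Female DBA2 mice inoculated iv on day 0 with 10^4 L1210 cells; drugs given iv as sulfate salts in physiological saline, mostly once on day 1. %ILS from all deaths and survivors as (T/C × 100) − 100; survivors scored on days 30 and 60.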

Mus musculus [4] = assay: Percent increase in life span of DBA2 mice after inoculation with L1210 leukemia intravenously at a dose of 9 mg/kg per day; type: functional; conditions: route intravenous; how it was run: as §2
Mus musculus [5] = assay: Number of survivors of DBA2 mice on 60th day after inoculation with L1210 leukemia cell line intraperitoneally at a dose of 3 mg/kg/day; 0/10; type: functional; conditions: route intraperitoneal
Mus musculus [6] = assay: Number of survivors of DBA2 mice on 60th day after inoculation with L1210 leukemia cell line intraperitoneally at a dose of 6 mg/kg/day; 0/10; type: functional; conditions: route intraperitoneal
Mus musculus [7] = assay: Number of survivors on 60th day at dose 3 mg/kg/day in 10 mice implanted with P388 leukemia cell line; 0/10; type: functional
Mus musculus [8] = assay: Number of survivors of DBA2 mice on 30th day after inoculation with L1210 leukemia cell line intravenously at a dose of 6 mg/kg/day; 0/10; type: functional; conditions: route intravenous
Mus musculus [9] = assay: Number of survivors of DBA2 mice on 30th day after inoculation with L1210 leukemia cell line intravenously at a dose of 8 mg/kg/day; 0/10; type: functional; conditions: route intravenous
Mus musculus [10] = assay: Number of survivors of DBA2 mice on 30th day after inoculation with L1210 leukemia cell line intravenously at a dose of 9 mg/kg/day; 0/10; type: functional; conditions: route intravenous
Mus musculus [11] = assay: Percent increase in life span at dose 9 mg/kg/day in 10 mice implanted with P388 leukemia cell line; type: functional; how it was run: as §1
Mus musculus [12] = assay: Number of survivors on 60th day at dose 9 mg/kg/day in 10 mice implanted with P388 leukemia cell line; 0/10; type: functional; how it was run: as §1
Mus musculus [13] = assay: Number of survivors on 60th day at dose 4 mg/kg/day in 10 mice implanted with P388 leukemia cell line for 1st scheduled day; 0/10; type: functional
Mus musculus [14] = assay: Number of survivors on 60th day at dose 5 mg/kg/day in 10 mice implanted with P388 leukemia cell line; 0/10; type: functional
Mus musculus [15] = assay: Number of survivors of DBA2 mice on 30th day after inoculation with L1210 leukemia cell line intravenously at a dose of 3 mg/kg/day; 0/10; type: functional; conditions: route intravenous
Mus musculus [16] = assay: Number of survivors of DBA2 mice on 60th day after inoculation with L1210 leukemia cell line intravenously at a dose of 8 mg/kg/day; 0/10; type: functional; conditions: route intravenous
Mus musculus [17] = assay: Percent increase in life span of BDF1 mice after inoculation with P388 leukemia intraperitoneally at a dose of 6 mg/kg per day; conditions: P388, ip
Mus musculus [18] = assay: Number of survivors on 60th day at dose 75 mg/kg/day in 7 mice implanted with P388 leukemia cell line for 1,8,15 scheduled days in Exp-2; 2/10; type: functional
Mus musculus [19] = assay: Percent increase in life span at dose 65 mg/kg/day in 10 mice implanted with P388 leukemia cell line for 1st schedule day; type: functional
Mus musculus [20] = assay: Number of survivors on 60th day at dose 40 mg/kg/day in 10 mice implanted with P388 leukemia cell line; 4/10; type: functional
Mus musculus [21] = assay: Number of survivors on 30th day at dose 55 mg/kg/day in 10 mice implanted with P388 leukemia cell line; 7/10; type: functional
Mus musculus [22] = assay: Percent increase in life span at dose 2 mg/kg/day in 10 mice implanted with P388 leukemia cell line; type: functional; how it was run: as §1
Mus musculus [23] = assay: Percent increase in life span at dose 2.5 mg/kg/day in 10 mice implanted with P388 leukemia cell line for 1st scheduled day; type: functional
Mus musculus [24] = assay: Percent increase in life span of DBA2 mice after inoculation with L1210 leukemia intravenously at a dose of 2.5 mg/kg per day; type: functional; conditions: route intravenous; how it was run: as §2
Mus musculus [25] = assay: Number of survivors on 30th day at dose 3 mg/kg/day in 10 mice implanted with P388 leukemia cell line; 0/10; type: functional
Mus musculus [26] = assay: Number of survivors of DBA2 mice on 60th day after inoculation with L1210 leukemia cell line intravenously at a dose of 2.5 mg/kg/day; 0/10; type: functional; conditions: route intravenous
Mus musculus [27] = assay: Number of survivors on 30th day at dose 2 mg/kg/day in 10 mice implanted with P388 leukemia cell line; 0/10; type: functional
Mus musculus [28] = assay: Number of survivors on 30th day at dose 6 mg/kg/day in 10 mice implanted with P388 leukemia cell line; 0/10; type: functional
Mus musculus [29] = assay: Percent increase in life span of BDF1 mice after inoculation with P388 leukemia intraperitoneally at a dose of 2.5 mg/kg per day; conditions: P388, ip
Mus musculus [30] = assay: Number of survivors on 60th day at dose 6 mg/kg/day in 7 mice implanted with P388 leukemia cell line for 1,8.15 scheduled days from Exp-1; 0/10; type: functional
Mus musculus [31] = assay: Number of survivors on 60th day at dose 6 mg/kg/day in 7 mice implanted with P388 leukemia cell line for 1,8.15 scheduled days from Exp-2; 0/10; type: functional
Mus musculus [32] = assay: Percent increase in life span of DBA2 mice after inoculation with L1210 leukemia intravenously at a dose of 10 mg/kg per day; type: functional; conditions: route intravenous
Mus musculus [33] = assay: Number of survivors on 60th day at dose 7 mg/kg/day in 9 mice implanted with P388 leukemia cell line; 0/9; type: functional
Mus musculus [34] = assay: Number of survivors of DBA2 mice on 60th day after inoculation with L1210 leukemia cell line intravenously at a dose of 0.5 mg/kg/day; 0/10; type: functional; conditions: route intravenous
Mus musculus [35] = assay: Percent increase in life span of DBA2 mice after inoculation with L1210 leukemia intravenously at a dose of 5.5 mg/kg per day; type: functional; conditions: route intravenous
Mus musculus [36] = assay: Percent increase in life span of DBA2 mice after inoculation with L1210 leukemia intravenously at a dose of 2 mg/kg per day; type: functional; conditions: route intravenous
Mus musculus [37] = assay: Number of survivors of DBA2 mice on 30th day after inoculation with L1210 leukemia cell line intravenously at a dose of 1 mg/kg/day; 0/10; type: functional; conditions: route intravenous
Mus musculus [38] = assay: Number of survivors on 30th day at dose 1 mg/kg/day in 10 mice implanted with P388 leukemia cell line; 0/10; type: functional

Structure (SMILES)	LD50 [2]	ILS at 8 mg/kg/day (Mus musculus [3])	ILS at 9 mg/kg/day (Mus musculus [4])	Survivors (Mus musculus [5])	Survivors (Mus musculus [6])	Survivors (Mus musculus [7])	Survivors (Mus musculus [8])	Survivors (Mus musculus [9])	Survivors (Mus musculus [10])	ILS at 9 mg/kg/day (Mus musculus [11])	Survivors (Mus musculus [12])	Survivors (Mus musculus [13])	Survivors (Mus musculus [14])	Survivors (Mus musculus [15])	Survivors (Mus musculus [16])	ILS at 6 mg/kg/day (Mus musculus [17])	ILS at 2 mg/kg/day (Mus musculus [22])	ILS at 2.5 mg/kg/day (Mus musculus [24])	Survivors (Mus musculus [26])	Survivors (Mus musculus [27])	other results
CC[C@]1(O)C[C@@H]2CN(CCc3c([nH]c4ccccc34)[C@@](C(=O)OC)(c3cc4c(cc3OC)N(C)[C@H]3[C@@](O)(C(=O)OC)[C@H](OC(C)=O)[C@]5(CC)C=CCN6CC[C@]43[C@@H]65)C2)C1 [VINBLASTINE]	26 mg/kg	57.6%	-21.6%	0	0	0	0	0	0	49.5%	0	0	0	0	0	-61%	–	–	–	–	ILS at 10 mg/kg/day (Mus musculus [1]): 81%
CCOC(=O)[C@H](Cc1c[nH]c2ccccc12)NC(=O)[C@@]1(O)[C@H](O)[C@]2(CC)C=CCN3CC[C@@]4(c5cc([C@@]6(C(=O)OC)C[C@H]7C[N@](CCc8c6[nH]c6ccccc86)C[C@](O)(CC)C7)c(OC)cc5N(C)[C@@]14C)[C@@H]32	94 mg/kg	–	–	–	–	–	–	–	–	–	–	–	–	–	–	–	–	–	–	–	Survivors (Mus musculus [18]): 2; ILS at 65 mg/kg/day (Mus musculus [19]): 82%; Survivors (Mus musculus [20]): 4; Survivors (Mus musculus [21]): 7
CC[C@]1(O)C[C@@H]2CN(CCc3c([nH]c4ccccc34)[C@@](C(=O)OC)(c3cc4c(cc3OC)N(C)[C@H]3[C@@](O)(C(N)=O)[C@H](O)[C@]5(CC)C=CCN6CC[C@]43[C@@H]65)C2)C1 [VINDESINE]	–	–	–	0	0	0	–	–	–	–	–	0	0	–	–	-47%	27.1%	13.3%	0	0	ILS at 2.5 mg/kg/day (Mus musculus [23]): 32%; Survivors (Mus musculus [25]): 0; Survivors (Mus musculus [28]): 0; ILS at 2.5 mg/kg/day (Mus musculus [29]): 150%
CCOC(=O)[C@@H](NC(=O)[C@@]1(O)[C@H](O)[C@]2(CC)C=CCN3CC[C@@]4(c5cc([C@@]6(C(=O)OC)C[C@H]7C[N@](CCc8c6[nH]c6ccccc86)C[C@](O)(CC)C7)c(OC)cc5N(C)[C@@]14C)[C@@H]32)[C@@H](C)CC	–	49%	64%	–	–	–	0	0	0	34%	0	–	–	–	0	–	–	–	–	–	Survivors (Mus musculus [30]): 0; Survivors (Mus musculus [31]): 0; ILS at 10 mg/kg/day (Mus musculus [32]): 27%; Survivors (Mus musculus [33]): 0
CC[C@]1(O)C[C@H]2CN(CCc3c([nH]c4ccccc34)[C@@](C(=O)OC)(c3cc4c(cc3OC)N(C=O)[C@H]3[C@@](O)(C(=O)OC)[C@H](OC(C)=O)[C@]5(CC)C=CCN6CC[C@]43[C@@H]65)C2)C1 [VINCRISTINE]	–	–	–	–	–	–	–	–	–	–	–	–	–	0	–	–	-46%	30%	0	0	Survivors (Mus musculus [34]): 0; ILS at 5.5 mg/kg/day (Mus musculus [35]): 26.6%; ILS at 2 mg/kg/day (Mus musculus [36]): 16%; Survivors (Mus musculus [37]): 0; Survivors (Mus musculus [38]): 0
